Data from ChEMBL document CHEMBL2057134, “Small molecule tertiary amines as agonists of the nuclear hormone receptor Rev-erbα” (Bioorg Med Chem Lett, 2012).

Legend:
[1] = target: T1, Nuclear receptor subfamily 1 group D member 1 (Homo sapiens) (UniProt P20393); assay: Agonist activity at Rev-Erbalpha expressed in HEK293 cells coexpressing […] promoter assessed as repression of transcription at 10 uM after 24 hrs by dual-Glo luciferase assay relative to control; type: functional, cell-based
T1 sequence (whole entry): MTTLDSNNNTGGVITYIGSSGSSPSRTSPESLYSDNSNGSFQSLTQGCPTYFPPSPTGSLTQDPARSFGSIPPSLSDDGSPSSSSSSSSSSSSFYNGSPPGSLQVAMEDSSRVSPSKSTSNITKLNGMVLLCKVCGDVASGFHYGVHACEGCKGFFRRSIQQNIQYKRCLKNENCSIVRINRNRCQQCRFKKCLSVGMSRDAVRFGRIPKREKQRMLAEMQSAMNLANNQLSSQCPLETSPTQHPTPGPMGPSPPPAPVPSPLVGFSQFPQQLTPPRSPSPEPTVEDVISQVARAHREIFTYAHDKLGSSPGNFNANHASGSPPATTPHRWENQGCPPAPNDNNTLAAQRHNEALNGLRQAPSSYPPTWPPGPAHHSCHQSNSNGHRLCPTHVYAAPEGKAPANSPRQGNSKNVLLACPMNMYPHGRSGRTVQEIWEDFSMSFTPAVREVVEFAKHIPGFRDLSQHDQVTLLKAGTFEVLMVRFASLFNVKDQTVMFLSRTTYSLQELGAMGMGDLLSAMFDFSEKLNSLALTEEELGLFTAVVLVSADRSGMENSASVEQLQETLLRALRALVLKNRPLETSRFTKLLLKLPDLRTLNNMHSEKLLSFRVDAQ
Summary of the method: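 Cells co-transfected with full-length Rev-erbα expression plasmid plus Bmal1 promoter-luciferase reporter; renilla luciferase for normalization and toxicity check. Average of 2 or more experiments.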

[2] = target: T2, Nuclear receptor subfamily 1 group D member 1 (Homo sapiens, UniProt P20393); assay: Agonist activity at Rev-Erbalpha expressed in HEK293 cells coexpressing […] promoter assessed as repression of transcription after 24 hrs by dual-Glo luciferase assay; type: functional, cell-based
T2 sequence (P20393 whole entry): T1 sequence (whole entry)
Summary of the method: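 Cells co-transfected with full-length Rev-erbα expression plasmid and Bmal1 promoter-driven luciferase reporter. Renilla luciferase used for normalization and toxicity monitoring. Average of 2 or more experiments.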

[3] = Plasma concentration in C57BL/6 mouse at 10 mg/kg, ip measured after 2 hrs by LC-MS/MS analysis; type: ADME, organism-based; parameters: dose 10 mg/kg, route intraperitoneal
Summary of the method: (§1)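 C57Bl6 mice (n = 3) given 10 mg/kg IP in 10:10:80 DMSO:Tween:water; blood and brain collected at 2 h. Plasma frozen at −80°C. Plasma and brain mixed with acetonitrile (1:5 v:v or w:v), brain probe-sonicated. Drug quantified by LC-MS/MS against standards in plasma or blank brain matrix.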

[4] = Drug uptake in C57BL/6 mouse brain at 10 mg/kg, ip measured after 2 hrs by LC-MS/MS analysis; type: ADME, organism-based; parameters: dose 10 mg/kg, route intraperitoneal; details: read-out: Drug uptake; summary of the method: as §1
[5] = Drug uptake in C57BL/6 mouse brain at 50 mg/kg, ip measured after 8 hrs by LC-MS/MS analysis

Structure (SMILES)	Ratio [1]	EC50 [2] [nM]	also measured
CC(C)(C)OC(=O)N1CCC(CN(Cc2ccc(Cl)cc2)Cc2ccc([N+](=O)[O-])s2)C1 (racemic)	0.33	1800	
CC(=O)N1CCC(CN(Cc2ccc(Cl)cc2)Cc2ccc([N+](=O)[O-])s2)C1 (racemic)	0.35	1600	
O=C(Nc1ccc([N+](=O)[O-])cc1)N1CCC(CN(Cc2ccc(Cl)cc2)Cc2ccc([N+](=O)[O-])s2)C1 (racemic)	0.37	400	
C=CCOC(=O)N1CCC(CN(Cc2ccc(Cl)cc2)Cc2ccc([N+](=O)[O-])s2)C1 (racemic)	0.35	670	
NC(=O)CN(Cc1ccc(Cl)cc1)Cc1ccc([N+](=O)[O-])s1	0.75	3000	
CC(C)(C)OC(=O)CN(Cc1ccc([N+](=O)[O-])cc1)Cc1ccc([N+](=O)[O-])s1	0.58	2500	
COC(=O)CN(Cc1ccc(Cl)cc1)Cc1ccc([N+](=O)[O-])s1	0.8	3900	
O=[N+]([O-])c1ccc(CN(Cc2ccc(Cl)cc2)CC2CCCCC2)s1	0.3	7400	
O=[N+]([O-])c1ccc(CN(Cc2ccc(Cl)cc2)CC2CCN(S(=O)(=O)Cc3ccccc3)C2)s1 (racemic)	0.4	630	
CC(C)(C)OC(=O)CN(Cc1ccc(Cl)cc1)Cc1cccs1	0.93		
COc1ccc(CN(CC(=O)OC(C)(C)C)Cc2ccc([N+](=O)[O-])s2)cc1	0.68	2900	
O=[N+]([O-])c1ccc(CN(Cc2ccc(Cl)cc2)Cc2ccc3ccccc3c2)s1	0.7	8800	
CC(C)(C)OC(=O)CN(Cc1ccc([N+](=O)[O-])s1)S(=O)(=O)c1cccc2ccccc12	0.37	800	
Cc1ccc(S(=O)(=O)N2CCC(CN(Cc3ccc(Cl)cc3)Cc3ccc([N+](=O)[O-])s3)C2)cc1 (racemic)	> 1		
CC(C)(C)OC(=O)N1CCC(N(Cc2ccc(Cl)cc2)Cc2ccc([N+](=O)[O-])s2)CC1	0.31		
Cc1ccc(S(=O)(=O)N(CC(=O)OC(C)(C)C)Cc2ccc([N+](=O)[O-])s2)cc1	0.5	3000	
O=C(Oc1ccccc1)N1CCC(CN(Cc2ccc(Cl)cc2)Cc2ccc([N+](=O)[O-])s2)C1 (racemic)	0.55		
CN1CCC(CN(Cc2ccc(Cl)cc2)Cc2ccc([N+](=O)[O-])s2)C1 (racemic)	0.95		
CC(C)(C)OC(=O)N1CCC(CN(Cc2ccc(Cl)cc2)Cc2ccc([N+](=O)[O-])s2)CC1	0.8		
CCCCNC(=O)N1CCC(CN(Cc2ccc(Cl)cc2)Cc2ccc([N+](=O)[O-])s2)C1 (racemic)	0.35	670	concentration at 2 h [3]: 530 nM; concentration at 2 h [4]: 240 nM
CC(C)(C)OC(=O)CN(Cc1ccc(Cl)cc1)Cc1nc2ccccc2s1	0.82		
Cc1ccc(S(=O)(=O)N(Cc2ccc(Cl)cc2)Cc2ccc([N+](=O)[O-])s2)cc1	0.5	2500	
O=[N+]([O-])c1ccc(CN(Cc2ccc(Cl)cc2)CC2COc3ccccc3O2)s1 (racemic)	0.4	7800	

Structure (SMILES)	Ratio [1]	EC50 [2] [nM]	also measured
O=C(c1cccc2ccccc12)N(Cc1ccc(Cl)cc1)Cc1ccc([N+](=O)[O-])s1	0.4	2600	
CC(C)(C)OC(=O)CNCc1ccc(Cl)cc1	1.2		
O=C(O)CN(Cc1ccc(Cl)cc1)Cc1ccc([N+](=O)[O-])s1	0.85		
CC(C)(C)OC(=O)CN(Cc1ccncc1)Cc1ccc(Cl)cc1	0.81		
N#CCN(Cc1ccc(Cl)cc1)Cc1ccc([N+](=O)[O-])s1	0.79	2500	
CC(C)(C)OC(=O)CN(Cc1ccccc1)Cc1ccc([N+](=O)[O-])s1	1.1		
O=[N+]([O-])c1ccc(CN(Cc2ccc(Cl)cc2)CC2CCN(S(=O)(=O)c3cccc4ccccc34)C2)s1 (racemic)	0.45	450	
CC(C)(C)OC(=O)N1CCCC(CN(Cc2ccc(Cl)cc2)Cc2ccc([N+](=O)[O-])s2)C1 (racemic)	0.9		
CS(=O)(=O)n1ccc(CN(Cc2ccc(Cl)cc2)Cc2ccc([N+](=O)[O-])s2)c1	1		
CC(C)(C)OC(=O)N1CCC(N(Cc2ccc(Cl)cc2)Cc2ccc([N+](=O)[O-])s2)C1 (racemic)	0.24	1600	
CC(C)(C)OC(=O)CN(Cc1ccc([N+](=O)[O-])s1)C(=O)c1cccc2ccccc12	0.48	2600	
O=[N+]([O-])c1ccc(CN(Cc2ccc(Cl)cc2)Cc2nc3ccccc3s2)s1	0.5	4000	
CC(C)(C)OC(=O)CN(Cc1ccc(Cl)cc1)CC1CCCC1	1.1		
CC(C)(C)OC(=O)CN(Cc1ccc2ccccc2c1)Cc1ccc([N+](=O)[O-])s1	0.6		
CCOC(=O)N1CCC(CN(Cc2ccc(Cl)cc2)Cc2ccc([N+](=O)[O-])s2)C1 (racemic) [SR9009]			concentration at 8 h [5]: 8700 nM
O=C(Nc1ccccc1)N1CCC(CN(Cc2ccc(Cl)cc2)Cc2ccc([N+](=O)[O-])s2)C1 (racemic)	0.33	620	
CC(C)(C)OC(=O)CN(Cc1ccc(F)cc1)Cc1ccc([N+](=O)[O-])s1	0.77	2000	
CC(C)(C)OC(=O)CN(Cc1ccc(Cl)cc1)Cc1cnc[nH]1	0.88		
CS(=O)(=O)N1CCC(CN(Cc2ccc(Cl)cc2)Cc2ccc([N+](=O)[O-])s2)C1 (racemic)	0.3	570	concentration at 2 h [3]: 540 nM; concentration at 2 h [4]: 1300 nM
CC(C)(C)OC(=O)CN(Cc1ccc([N+](=O)[O-])s1)Cc1cccc2ccccc12	0.6	2500	
CC(C)(C)OC(=O)N1CCCC(N(Cc2ccc(Cl)cc2)Cc2ccc([N+](=O)[O-])s2)C1 (racemic)	0.14		
O=[N+]([O-])c1ccc(CN(Cc2ccc(Cl)cc2)Cc2ccc(C(F)(F)F)cc2)s1	0.45	5500	
O=[N+]([O-])c1ccc(CN(Cc2ccc(Cl)cc2)CC2CCN(Cc3ccccc3)C2)s1 (racemic)	1		
